In ChEMBL document CHEMBL1152447, “Benzothiopyranoindole-based antiproliferative agents: synthesis, cytotoxicity, nucleic acids interaction, and topoisomerases inhibition properties” (J Med Chem, 2009):
Activity calls are given as the source filed them. The rule behind the calls is not given here.

Assays:
[1] = Stabilization of supercoiled pBR322 DNA-human recombinant topoisomerase 2 complex assessed as reduction in linear DNA formation at 8 uM
[2] = biological target: DNA topoisomerase 2-alpha (Homo sapiens) (UniProt P11388); assay: Inhibition of human recombinant topoisomerase 2 relaxation activity assessed as supercoiled pBR322 DNA at 8 uM
Procedure, shortened: (§1)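 Human recombinant topoisomerase IIα (1 U) relaxation of supercoiled pBR322 (0.25 μg) with compound, 60 min at 37 °C. Stopped with SDS/proteinase K (50 μg/mL, 30 min, 37 °C). Products separated on 1% agarose, stained with ethidium bromide 1 μg/mL, UV imaging. Inhibition judged by retained supercoiled DNA. Gels representative of three experiments.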

[3] = Cytotoxicity against human mitoxantrone-resistant HL60/MX2 cells after 72 hrs by trypan blue assay; type: functional, cell-based; details: HL60/MX2, 72 h
Procedure, shortened: (§2)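 Cells seeded at 4 × 10^4 per well and cultured 24 h at 37 °C in 5% CO2. Test agents then added to the complete medium for a further 72 h. Viable cells counted by trypan blue. IC50 is the concentration giving 50% fewer cells than control cultures. HL-60 grown in RPMI 1640 + 15% heat-inactivated FCS; HL-60/MX2 grown in RPMI 1640 + 10% heat-inactivated FCS.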

HL-60 [4] = assay: Cytotoxicity against human HL60 cells after 72 hrs by trypan blue assay; type: functional, cell-based; details: HL-60, 72 h; procedure, shortened: as §2
[5] = biological target: DNA topoisomerase 2-alpha (Homo sapiens) (UniProt P11388); assay: Inhibition of human recombinant topoisomerase 2 relaxation activity assessed as supercoiled pBR322 DNA at 2.5 uM; procedure, shortened: as §1
[6] = Stabilization of supercoiled pBR322 DNA-human recombinant topoisomerase 2 complex assessed as reduction in linear DNA formation at 20 uM
[7] = Stabilization of supercoiled pBR322 DNA-human recombinant topoisomerase 2 complex assessed as reduction in linear DNA formation at 5 uM
HL-60 [8] = assay: Ratio of IC50 for mitoxantrone-resistant human HL60/MX2 cells to IC50 for human HL60 cells
[9] = biological target: T1, Topoisomerase I (Bos taurus) (UniProt Q2HPH0); assay: Inhibition of calf thymus topoisomerase 1-mediated supercoiled pBR322DNA relaxation activity
T1 sequence (whole entry): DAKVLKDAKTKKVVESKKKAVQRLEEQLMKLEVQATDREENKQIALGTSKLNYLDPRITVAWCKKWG
Procedure, shortened: (§3)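 Calf thymus topoisomerase I (2 U) incubated with supercoiled pBR322 (0.25 μg) and compound for 60 min at 37 °C. Stopped with SDS stop buffer plus 50 μg/mL proteinase K for 30 min at 37 °C. Run on 1% agarose, stained with ethidium bromide 1 μg/mL in TAE, imaged under UV. Gels representative of three experiments.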

[10] = biological target: DNA topoisomerase 2-alpha (Homo sapiens) (UniProt P11388); assay: Inhibition of human recombinant topoisomerase 2 relaxation activity assessed as supercoiled pBR322 DNA; procedure, shortened: as §1
HeLa = assay: Cytotoxicity against human HeLa cells after 72 hrs by trypan blue assay; type: functional, cell-based
Procedure, shortened: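 HeLa cells grown in Nutrient Mixture F-12 with 10% heat-inactivated FCS at 37 °C, 5% CO2. Seeded at 4 × 10^4 per well for 24 h, then medium replaced with fresh medium containing test agents for 72 h. Viability by trypan blue. IC50 is the concentration reducing cell number by 50% versus control.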

[11] = biological target: T1, Topoisomerase I (Bos taurus); assay: Inhibition of calf thymus topoisomerase 1-mediated supercoiled pBR322DNA relaxation activity at 10 uM; procedure, shortened: as §3
[12] = biological target: DNA topoisomerase 2-alpha (Homo sapiens) (UniProt P11388); assay: Inhibition of human recombinant topoisomerase 2 relaxation activity assessed as supercoiled pBR322 DNA at 5 uM; procedure, shortened: as §1
[13] = Stabilization of supercoiled pBR322 DNA-human recombinant topoisomerase 2 complex assessed as reduction in linear DNA formation at 10 uM
Nucleic Acid = assay: Binding affinity to salmon testes DNA assessed as negative dichroic signal at 0.04 drug to DNA ratio by LD spectra; type: nucleic-acid assay; details: Salmonidae
Procedure, shortened: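 LD spectra of salmon testes DNA (1.9 × 10^-3 M) in ETN buffer (10 mM TRIS, 10 mM NaCl, 1 mM EDTA, pH 7) at 25 °C over several [drug]/[DNA] ratios. Orientation by shear gradient of 500-700 rpm; each spectrum accumulated four times.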

[14] = biological target: DNA topoisomerase 2-alpha (Homo sapiens) (UniProt P11388); assay: Inhibition of human recombinant topoisomerase 2-mediated end-labeled DNA cleavage in absence of ATP at 5 uM
[15] = Stabilization of supercoiled pBR322 DNA-human recombinant topoisomerase 2 complex assessed as reduction in linear DNA formation
[16] = biological target: DNA topoisomerase 2-alpha (Homo sapiens) (UniProt P11388); assay: Inhibition of human recombinant topoisomerase 2-mediated end-labeled DNA cleavage in absence of ATP at 200 uM

Chain of DNA topoisomerase 2-alpha (Homo sapiens) (P11388 whole entry): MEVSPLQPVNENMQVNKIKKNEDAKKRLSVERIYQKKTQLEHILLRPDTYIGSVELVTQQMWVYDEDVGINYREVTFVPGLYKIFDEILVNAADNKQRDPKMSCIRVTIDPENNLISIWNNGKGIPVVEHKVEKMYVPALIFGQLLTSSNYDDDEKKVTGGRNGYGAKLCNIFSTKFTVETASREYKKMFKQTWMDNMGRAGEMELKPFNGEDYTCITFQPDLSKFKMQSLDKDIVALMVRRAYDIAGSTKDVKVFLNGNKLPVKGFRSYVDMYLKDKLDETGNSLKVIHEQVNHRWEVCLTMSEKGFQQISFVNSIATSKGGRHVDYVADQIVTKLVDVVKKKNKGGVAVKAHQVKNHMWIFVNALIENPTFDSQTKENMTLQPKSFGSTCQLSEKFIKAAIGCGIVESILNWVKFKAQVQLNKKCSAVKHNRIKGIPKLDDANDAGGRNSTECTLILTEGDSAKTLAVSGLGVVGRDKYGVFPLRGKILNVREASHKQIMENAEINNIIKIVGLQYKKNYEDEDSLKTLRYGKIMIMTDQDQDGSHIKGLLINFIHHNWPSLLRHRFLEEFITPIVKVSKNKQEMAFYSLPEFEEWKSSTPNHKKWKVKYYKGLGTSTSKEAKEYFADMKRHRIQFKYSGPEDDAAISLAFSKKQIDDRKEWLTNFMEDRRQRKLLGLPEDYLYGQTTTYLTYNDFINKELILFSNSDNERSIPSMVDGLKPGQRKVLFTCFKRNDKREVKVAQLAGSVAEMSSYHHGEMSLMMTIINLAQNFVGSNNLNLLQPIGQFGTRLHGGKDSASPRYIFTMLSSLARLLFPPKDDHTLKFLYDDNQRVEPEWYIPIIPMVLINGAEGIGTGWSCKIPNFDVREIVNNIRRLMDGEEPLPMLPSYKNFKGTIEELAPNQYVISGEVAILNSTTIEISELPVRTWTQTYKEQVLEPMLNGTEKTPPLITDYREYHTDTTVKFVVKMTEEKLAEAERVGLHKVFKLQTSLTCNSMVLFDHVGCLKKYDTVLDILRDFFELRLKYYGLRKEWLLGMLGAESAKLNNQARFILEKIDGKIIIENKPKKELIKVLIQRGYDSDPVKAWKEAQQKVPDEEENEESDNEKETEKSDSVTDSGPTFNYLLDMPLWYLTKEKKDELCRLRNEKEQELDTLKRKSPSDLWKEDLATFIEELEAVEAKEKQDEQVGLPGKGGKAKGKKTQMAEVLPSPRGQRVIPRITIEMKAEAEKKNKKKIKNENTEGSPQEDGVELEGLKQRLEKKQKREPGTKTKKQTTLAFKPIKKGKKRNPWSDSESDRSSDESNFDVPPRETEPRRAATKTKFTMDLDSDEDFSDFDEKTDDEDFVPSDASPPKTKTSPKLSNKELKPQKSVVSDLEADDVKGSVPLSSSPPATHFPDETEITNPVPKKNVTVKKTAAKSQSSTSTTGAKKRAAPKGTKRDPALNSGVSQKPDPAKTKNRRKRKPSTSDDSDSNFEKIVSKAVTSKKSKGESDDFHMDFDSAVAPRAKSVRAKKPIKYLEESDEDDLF

| Compound | IC50 (HL-60 [4]) [nM] | IC50 (HeLa) [nM] | other results |
| --- | --- | --- | --- |
| COc1cc(NS(C)(=O)=O)ccc1Nc1c2ccccc2nc2ccccc12 | – | – | Activity [1]: Active; Activity [2]: Active |
| COc1ccc2c(=O)c3c(sc2c1)c1ccccc1n3CCN(C)C | 410 | 1300 | IC50 [3]: 2350 nM; Activity [5]: Active; Activity [6]: Active; Activity [7]: Active; Ratio IC50 (HL-60 [8]): 6; Activity [9]: Dose-dependent effect; Activity [10]: Dose-dependent effect; Activity [11]: Active; Activity [12]: Active; Activity [13]: Active; Activity (Nucleic Acid): Active |
| COc1ccc2c(=O)c3[nH]c4ccccc4c3sc2c1 | > 20000 | > 20000 | Activity [5]: Active; Activity (Nucleic Acid): Active |
| CCN(CC)CCn1c2ccc(Cl)cc2c2sc3cc(OC)ccc3c(=O)c21 | 710 | 1120 | – |
| CN(C)CCCn1c2ccccc2c2sc3cc(Cl)ccc3c(=O)c21 | 7190 | 14000 | – |
| COc1ccc2c(=O)c3c(sc2c1)c1cc(OC)ccc1n3CCCN(C)C | 1350 | 2600 | – |
| CCN(CC)CCCn1c2ccccc2c2sc3cc(Cl)ccc3c(=O)c21 | 2640 | 2910 | – |
| CCN(CC)CCn1c2ccccc2c2sc3cc(OC)ccc3c(=O)c21 | 1800 | 2700 | Activity [5]: Active; Activity (Nucleic Acid): Active |
| COc1ccc2c(=O)c3[nH]c4ccc(Cl)cc4c3sc2c1 | > 20000 | > 20000 | – |
| O=c1c2ccc(Cl)cc2sc2c1[nH]c1ccccc12 | > 20000 | > 20000 | – |
| CCN(CC)CCCn1c2ccccc2c2sc3cc(OC)ccc3c(=O)c21 | 2400 | 3900 | Activity [5]: Active; Activity (Nucleic Acid): Active |
| CCN(CC)CCn1c2ccccc2c2sc3cc(Cl)ccc3c(=O)c21 | 3210 | 4330 | – |
| CCN(CC)CCn1c2ccc(OC)cc2c2sc3cc(OC)ccc3c(=O)c21 | 1100 | 2300 | – |
| CCN(CC)CCCn1c2ccc(OC)cc2c2sc3cc(OC)ccc3c(=O)c21 | 1500 | 2500 | – |
| CN(C)CCn1c2ccccc2c2sc3cc(Cl)ccc3c(=O)c21 | 1310 | 1530 | – |
| CCN(CC)CCCn1c2ccc(Cl)cc2c2sc3cc(OC)ccc3c(=O)c21 | 1020 | 1680 | – |
| COc1ccc2c(=O)c3c(sc2c1)c1ccccc1n3CCCN(C)C | 1900 | 2900 | Activity [5]: Active |
| COc1ccc2c(=O)c3c(sc2c1)c1cc(Cl)ccc1n3CCN(C)C | 1170 | 1820 | – |
| COc1ccc2c(=O)c3c(sc2c1)c1cc(Cl)ccc1n3CCCN(C)C | 1070 | 1850 | – |
| COc1ccc2c(=O)c3[nH]c4ccc(OC)cc4c3sc2c1 | > 20000 | > 20000 | – |
| Cc1c2ccncc2c(C)c2c1[nH]c1ccccc12 [ELLIPTECINE] | 660 | 290 | – |
| COc1ccc2c(=O)c3c(sc2c1)c1cc(OC)ccc1n3CCN(C)C | 660 | 2150 | Activity [14]: Active; Activity [5]: Active; Activity [10]: Dose-dependent effect; Activity [12]: Active; Activity [15]: inactive; Activity [16]: Active |
